Assay outcomes as filed in PubChem.
This is one part of a sample in which hits are shown more often than they occur.
DYRK1A inh = inhibitors of rat Dyrk1A kinase; Q63470; ADP-Glo luminescence, NFATc1 peptide; inhibition, % at 12.5 µM; hit rate 0.43% among 310,000; AID 504441; in the data active = inhibition above about 50%
GSK3B inh = blocks human GSK3beta kinase activity; hit rate 0.038% among 300,000; P49841; activity score (negative = inhibition), % at 10 µM; GST-GSK3beta kinase, ADP-Glo luminescence, 60 min; stronger effect = lower value;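 active = more than half of replicate wells score below -50%, meaning over 50% inhibition versus plate controls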
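Test system: GST-tagged human GSK3beta kinase, cell-free; evaluation: activity score scaled between in-plate DMSO and GW8510 controls; measured by: ADP-Glo luminescence; incubation: 60 min reaction, RT; benchmarks: DMSO and 20 µM GW8510; reagent: peptide substrate plus 25 µM ATP (final); medium: Tris/MgCl2 kinase buffer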
STK33 kinase inh = human STK33 kinase inhibition; purified STK33, MBP phosphorylation, ADP-Glo luminescence; inhibition, % at 10 µM; hit rate 0.073% among 320,000;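 active = inhibition at or above 25%, using the most active replicate where run in duplicate; inactive = inhibition below 25%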
Target sequence (Q9BYT3 whole entry, looked up): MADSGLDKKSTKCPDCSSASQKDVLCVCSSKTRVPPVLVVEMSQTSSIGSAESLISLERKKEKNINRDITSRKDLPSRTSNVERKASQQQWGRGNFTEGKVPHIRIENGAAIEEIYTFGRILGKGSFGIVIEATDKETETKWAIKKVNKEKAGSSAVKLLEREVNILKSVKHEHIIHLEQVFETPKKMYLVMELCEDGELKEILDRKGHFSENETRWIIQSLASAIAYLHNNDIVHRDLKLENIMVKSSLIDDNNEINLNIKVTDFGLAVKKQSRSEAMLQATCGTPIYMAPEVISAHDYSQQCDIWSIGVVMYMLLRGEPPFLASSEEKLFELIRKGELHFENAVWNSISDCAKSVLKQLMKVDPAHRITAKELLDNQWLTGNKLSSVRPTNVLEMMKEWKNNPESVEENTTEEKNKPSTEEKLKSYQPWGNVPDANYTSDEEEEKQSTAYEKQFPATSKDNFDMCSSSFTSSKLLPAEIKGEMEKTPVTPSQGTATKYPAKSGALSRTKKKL
GSK3A inh = inhibitors of human GSK-3 alpha kinase | ADP-Glo luminescence, 60 min | inhibition, % at 10 µM | hit rate 0.1% among 320,000 | AID 2650;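 active = more than half of replicates show inhibition above 20%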;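 note: GST-tagged GSK-3 alpha with peptide substrate and 25 µM ATP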
Dyrk1A artifact = counter-screen for Dyrk1A inhibitors: ADP-Glo luciferase artifacts | shares compounds with DYRK1A inh | ADP-Glo luciferase artifact assay, no Dyrk1A, luminescence | AC50, µM (series often up to 12 µM) | 1,300 tested, under 10 active | AID 588348;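 active = fitted half-maximal dose AC50 no more than ten times the top valid tested dose, with luminescence dropping as dose rises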
A number is an active result; n = inactive; x = no result shown.

SMILES | DYRK1A inh | GSK3B inh | STK33 kinase inh | GSK3A inh | Dyrk1A artifact
Cc1ccc(C(=O)Nc2ccc(O)cc2C(=O)O)cc1 | n | n | n | n | x
COc1cccc(C(=O)Nc2ccc(F)c(F)c2F)c1 | 51 | n | n | n | n
O=C(/C=C/c1cccc2ccccc12)NCCC1=CCCCC1 | n | n | n | n | x
CC1=C(C(=O)OC(C)C)C(c2cccs2)n2ncnc2N1 (stereo unspecified) | n | n | n | n | x
O=c1cc(-c2ccc(O)cc2)oc2c1ccc1ccccc12 | x | x | n | n | x
CN(C)CCn1cnc2c(c1=N)C(c1ccccc1)c1ccc3ccccc3c1O2 (stereo unspecified) | n | n | n | n | x
c1cnc2ccc(-c3ccc4ncccc4c3)cc2c1 | 87 | n | n | n | n
N#CC(C#N)=C1NC(N)=C(C#N)C(c2ccccc2)=C1C#N | 66 | n | n | n | n
CS(=O)(=O)Nc1ccc(-c2cc(/C=C3\SC(N)=NC3=O)c[nH]c2=O)cc1 | 86 | n | 39 | n | n
COCCCn1c(=O)c2sccc2n2c(CCCC(=O)N(C)Cc3ccco3)nnc12 | n | n | n | n | x
CS(=O)(=O)c1cccc(-c2nnc(NC(=O)C3=COCCO3)o2)c1 | n | n | n | n | x
O=C(Nc1nc2c(s1)CCCC2)c1ccc(N2C(=O)CCC2=O)cc1 | 67 | n | n | n | n
Cc1ccccc1/C=N/Nc1ncnc2nc[nH]c12 | 63 | n | n | 54 | n
O=C(Nc1sccc1C(=O)N1CCOCC1)c1cccnc1 | n | n | n | 54 | x
CCc1ccc(C(=O)Nc2nc(C)cs2)s1 | n | n | n | n | x
Cc1ccc(-c2nc(Nc3ccc(O)cc3)c3ccccc3n2)cc1 | x | n | n | n | x
N#Cc1c(Cc2cccc3ccccc23)nn(CCO)c1N | x | n | n | n | x
CCc1c(C)c(C#N)c2nc3ccccc3n2c1NCc1ccccn1 | n | n | n | 81 | x
CCOC(=O)C(C)NC(=O)CCc1nnc2ccc(N3CCC(C)CC3)nn12 (stereo unspecified) | n | n | n | n | x
Cc1ccccc1NC(=O)C1CCCN1S(=O)(=O)c1ccc2c(c1)n(C)c(=O)c(=O)n2C (stereo unspecified) | 58 | n | n | n | n
C(=N\Nc1ncnc2nc[nH]c12)/c1cccs1 | 66 | n | n | n | n
CCCc1cc(-c2[nH]ncc2-c2ccc3c(c2)OCCCO3)c(O)cc1O | 58 | n | n | n | x
CCC(C)NC(=O)c1ccc(N2CC3CC(C2)c2cccc(=O)n2C3)c(NC(=O)c2ccc(Br)o2)c1 (stereo unspecified) | n | n | n | n | x
Cn1c2ccccc2c2cc(/C=N/NC(=O)c3cc(O)cc(O)c3)ccc21 | n | n | n | n | x
Cc1cccc(NC(=S)N2CCC(NC(=O)c3cccc(F)c3)CC2)c1 | n | n | n | n | x
SMILES | DYRK1A inh | GSK3B inh | STK33 kinase inh | GSK3A inh | Dyrk1A artifact
COc1ccc(-c2cc(NCCc3ccncc3)n3ncnc3n2)cc1 | 51 | n | n | n | n
COc1ccc(-c2nnc3ccc(SC(C(C)=O)C(C)=O)nn23)cc1OC | n | n | n | n | x
COc1ccc(Cn2c(/C=C/c3ccccc3)nc3ccccc32)cc1 | n | n | n | n | x
COCCN=C1N[C@@H](c2cccc(C(F)(F)F)c2)C(C(=O)OC)=C(C)N1Cc1ccccc1 | 57 | n | n | n | n
CC(C)(C)C(=O)NC(=S)Nc1sc2c(c1C(N)=O)CCC2 | n | n | n | 69 | x
Cc1ccc(C(=O)c2coc3ccc(OCC(=O)O)cc23)cc1 | 70 | -72 | n | 89 | n
O=c1c(O)cccc2cc(O)c(O)c(O)c12 | 82 | n | n | n | n
COc1ccc(-c2onc3ccc(C(=O)/C=C/N(C)C)cc23)cc1 | n | n | 31 | n | x
CSc1nc(SCC(=O)NCc2ccco2)c2c3c(sc2n1)CN(C)CC3 | 63 | n | n | n | n
C=CCNc1nc(N)c(C(=O)Nc2cc(C)on2)s1 | n | n | n | n | x
COC(=O)c1sccc1-n1cccc1C(=O)C(=O)N1CC(C)OC(C)C1 (stereo unspecified) | n | n | n | n | x
Cc1ccc2nc(C)cc(Cl)c2c1 | n | n | n | x | x
COCCn1c(SCC(=O)Nc2ncc(Cl)c(C)c2Cl)nc2ccccc21 | n | n | n | n | x
O=c1cc(-c2ccco2)oc2c1ccc1ccccc12 | 59 | n | n | n | n
O=C(Cn1cnc2c(OCc3ccccc3)ncnc21)NCCCN1CCCC1=O | n | x | n | n | x
Cc1nc(N)sc1-c1csc(Nc2cccc(C(=O)O)c2)n1 | n | n | n | n | x
Cn1c(SCc2nnc(-c3ccc(F)cc3)o2)nnc1C1COc2ccccc2O1 (stereo unspecified) | n | n | n | 60 | x
O=C1CCCC2=C1Sc1ccccc1N2 | 57 | n | n | n | n
CCOC1(OCC)N=C(N)C2(C#N)C(c3ccc(NC(C)=O)cc3)C12C#N (stereo unspecified) | n | n | n | 60 | x
Cc1cc(O)ccc1NS(=O)(=O)c1ccc2c3c(cccc13)C(=O)N2 | n | n | 41 | n | x
O=C(Nc1ccccc1O)c1csc2c1CCCC2 | n | n | n | n | x
COc1cc(C2c3sc(=O)[nH]c3SC3C4CCC(C4)C23)ccc1O (stereo unspecified) | n | n | n | 78 | x
O=C(N/N=C/c1ccncc1)c1nn(Cc2ccccc2)c(=O)c2ccccc12 | x | n | n | n | x
CCOC(=O)C1CCCN(c2c(NCCCN3CCCC(C)C3)c(=O)c2=O)C1 (stereo unspecified) | 59 | n | n | n | n
CC(=O)Nc1ccc(Nc2cc(C)nc3c(-c4ccccc4)cnn23)cc1 | 55 | x | n | n | n
SMILES | DYRK1A inh | GSK3B inh | STK33 kinase inh | GSK3A inh | Dyrk1A artifact
Cc1ccc(-c2nnc(SCC(=O)NCC3CCCO3)nc2-c2ccc(C)cc2)cc1 (stereo unspecified) | n | x | x | x | x
COc1ccc(-c2nc(N)ncc2-c2ccccc2)c(O)c1 | n | n | n | n | x
Fc1ccc(/C=N/Nc2ncnc3nc[nH]c23)cc1F | n | n | n | 65 | x
COc1ccc(-c2nc(N)ncc2-c2ccccc2OC)c(O)c1 | 51 | n | n | n | n
O=C(c1ccccc1)c1ccc2cc(O)ccc2c1 | 64 | n | n | n | n
CC(=O)Nc1nc(C)c(-c2csc(Nc3ccc(O)cc3)n2)s1 | 76 | x | n | n | n
O=C(Nc1cccc(-c2nn[nH]n2)c1)c1csc2c1CCCC2 | 56 | n | n | n | n
O=C(COC(=O)c1cc(S(=O)(=O)N2CCOCC2)ccc1F)NCc1ccc2c(c1)OCO2 | n | x | n | n | x
COCc1cc(=O)[nH]c(N2CCN(Cc3ccc4c(c3)OCO4)CC2)n1 | n | n | n | n | x
c1cncc(-c2nc3ccccc3[nH]2)c1 | 51 | n | n | n | n
Cc1ccc(C)c(NC(=O)C2CCCN2S(=O)(=O)c2ccc3c(c2)n(C)c(=O)c(=O)n3C)c1 (stereo unspecified) | n | n | n | n | x
COc1ccc(OC)c(C2=Nn3c(nnc3-c3ccco3)SC2)c1 | 74 | n | n | n | n
O=S(=O)(/C=C/C=C/S(=O)(=O)c1ccccc1)c1ccccc1 | n | x | x | x | x
Nc1nc(Nc2ccccc2)sc1C(=O)c1ccccc1 | 81 | -71 | n | 92 | n
CC1CCc2nc(NC(=O)c3ccc(N4C(=O)CCC4=O)cc3)sc2C1 (stereo unspecified) | 56 | n | n | n | n
